Experimental data as given in PMC8569251 (European journal of pharmaceutical sciences : official …, 2020).
In brackets after ≈: the same amount, converted by molar mass.

Tests used:
C. albicans yeast = experiment: Antimicrobial activity; assay type: cell-based, C. albicans SC5314
E. coli = experiment: Antimicrobial activity; assay type: cell-based; conditions: 24 h incubation; MIC100
Outline: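 E. coli from LB medium, inoculated into LB broth at 10⁵ CFU/mL in 96-well plates with test compound at 1–400 µg/mL. Concentrations re-tested in 1 µg/mL (low MIC) or 5 µg/mL (high MIC) steps. MIC is the lowest concentration giving 100% growth inhibition. Triplicate. Colistin positive control; compound-free culture negative control.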

[1] = system: C. albicans hyphae (biofilm); experiment: Inhibition of Candida biofilm; assay type: cell-based, C. albicans SC5314
[2] = system: methicillin-resistant Staphylococcus aureus (MRSA) LAC300; experiment: Antimicrobial activity; assay type: cell-based; conditions: 24 h, read-out: MIC, Bacteria S. aureus
[3] = experimental activities, −log MIC50, QSAR training set

## CC(=O)N1CCN(c2ccc(OCC3COC(Cn4ccnc4)(c4ccc(Cl)cc4Cl)O3)cc2)CC1 (stereo not shown) [Ketoconazole, reference compound]
C. albicans yeast; 24 h, read-out: MIC, C. albicans Yeast
  MIC: 3 µg/mL (≈ 5.65 µM)

## Colistin [reference compound]
E. coli
  MIC, Bacteria E. coli: 5 µg/mL

## COc1cc(C=C2SC(=S)NC2=O)ccc1OCc1cccc(C(F)(F)F)c1 [SR7]
E. coli
  MIC, Bacteria E. coli: 100 ± 5 µg/mL (≈ 235 µM)
C. albicans yeast; 24 h incubation, lowest concentration inhibiting 100% of growth (MIC100)
  MIC, C. albicans Yeast: 125 ± 10 µg/mL (≈ 294 µM)
C. albicans yeast; [3]
  pMIC50 Yeast: 3.579 M/L
[1]; 10 μg/mL
  hyphae inhibition: 90%
[1]; 24 h incubation, 100% inhibition of biofilm (hyphal) formation (MIC100)
  MIC, C. albicans Hyphae: 10 ± 3 µg/mL (≈ 23.5 µM)
[1]; [3]
  pMIC50 Hyphae: 4.764 M/L

## CN[C@H](CC(C)C)C(=O)N[C@H]1C(=O)N[C@@H](CC(N)=O)C(=O)N[C@H]2C(=O)N[C@H]3C(=O)N[C@H](C(=O)N[C@H](C(=O)O)c4cc(O)cc(O)c4-c4cc3ccc4O)[C@H](O)c3ccc(c(Cl)c3)Oc3cc2cc(c3O[C@@H]2O[C@H](CO)[C@@H](O)[C@H](O)[C@H]2O[C@H]2C[C@](C)(N)[C@H](O)[C@H](C)O2)Oc2ccc(cc2Cl)[C@H]1O [Vancomycin]
[2]
  MIC: 3 µg/mL (≈ 2.07 µM)

## Triton X-100
Human erythrocytes
  erythrocyte hemolysis (positive control): 100%
